Test results: ChEMBL document CHEMBL5390255, “Expanding the squaramide library as mycobacterial ATP synthase inhibitors: Innovative synthetic pathway and biological evaluation” (Bioorg Med Chem, 2023)
≈ marks a conversion by molar mass, not a printed value. Calls of active or inactive are those of the source. The rule behind the calls is not given here.

Columns and labels:
[1] = Octanol/water partition coefficient log P of the compound; assay type: physicochemical
How it was run: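 Calculated by Chemaxon as log n-octanol/water partition coefficient, not measured.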

[2] = Cytotoxicity against mouse RAW264.7 cells assessed as reduction of cell viability incubated for 72 hrs by Cell Titer-Glo assay; assay type: toxicity, cell-based
[3] = system: Mycobacterium tuberculosis; assay: Antibacterial activity against Mycobacterium tuberculosis H37Ra assessed as bacterial growth inhibition incubated for 7 days by broth microdilution method; assay type: functional; conditions: time 7 day
How it was run: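 H37Ra-Lux luminescent broth microdilution. Cultures in 7H9/OADC/tyloxapol/glycerol at 1x10⁴ RLU/well. 2-fold nine-point dilution from final 100 µM, DMSO ≤0.5%, in triplicate, with bedaquiline reference. Incubated 7 days at 37 °C; luminescence read after n-decanal injection. MIC90 from variable-slope four-parameter nonlinear regression.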

[4] = system: Mycobacterium tuberculosis; assay: Bactericidal activity against Mycobacterium tuberculosis H37Ra assessed as bacterial growth inhibition incubated for 3 to 4 weeks by broth microdilution method; assay type: functional; conditions: time 3-4 weeks
How it was run: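 MBC: same H37Ra-Lux microdilution setup as the MIC assay. At 14 days, 2 µL per condition spotted on 7H11 agar in triplicate, and wells at and one step above MIC fully plated. Colonies counted after 3–4 weeks at 37 °C. MBC is the lowest concentration giving >99% kill.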

[5] = system: Mycobacterium tuberculosis; assay: Synergistic antibacterial activity against Mycobacterium tuberculosis H37Ra assessed as fractional inhibitory concentration index at 2 times MIC measured after 7 days in presence of clofazimine by checkerboard microdilution assay; assay type: functional; conditions: time 7 day
How it was run: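 Checkerboard with H37Ra-Lux, in triplicate. Squaramide 2-fold dilutions from 2x MIC across columns; clofazimine 2-fold dilutions from 2x MIC down rows. Luminescence read at 7 days. FICI calculated as A/MIC A + B/MIC B.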

[6] = system: Mycobacterium tuberculosis; assay: Anti-mycobacterial activity against Mycobacterium tuberculosis H37Ra infected in mouse RAW264.7 cells at 0.5 to 2 times MIC measured after 24 hrs by time-kill kinetic assay; assay type: functional, organism-based
How it was run: (§1)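 RAW 264.7 macrophages infected with H37Ra-Lux at MOI 10 for 4 h in DMEM with 5% iFBS. Extracellular bacteria were removed with 200 µg/ml amikacin for 1 h, and cells reseeded at 5x10⁴/well. […] Cells were PBS-washed, lysed in 0.1% Triton X-100, and luminescence read with n-decanal at 24, 48 and 72 h.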

[7] = system: Mycobacterium tuberculosis; assay: Anti-mycobacterial activity against Mycobacterium tuberculosis H37Ra infected in mouse RAW264.7 cells at 0.5 to 2 times MIC measured after 72 hrs by time-kill kinetic assay; assay type: functional, organism-based; how it was run: as §1
[8] = system: Mycobacterium tuberculosis; assay: Antibacterial activity against Mycobacterium tuberculosis H37Rv assessed as bacterial growth inhibition by resazurin staining based broth micro-dilution assay; assay type: functional
[9] = Selectivity index, ratio of MIC for antibacterial activity against Mycobacterium tuberculosis H37Rv to the IC50 for inhibition of Mycobacterium tuberculosis H37Rv ATP synthase; assay type: toxicity
ATP synthase = assay: Inhibition of Mycobacterium tuberculosis H37Rv ATP synthase by luminometer analysis; assay type: protein-complex assay
[10] = Stability of compound; assay type: physicochemical
[11] = system: Mycobacterium tuberculosis; assay: Antibacterial activity against wild type Mycobacterium tuberculosis H37Ra incubated for 7 days by resazurin staining based microtiter assay; assay type: functional; conditions: 168 h, time 7 day
How it was run: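 Resazurin microtiter assay on H37Ra atpB K179N mutants and wild type, using exponential cultures diluted to OD 0.02. 3-fold serial dilution from 10 µM (0.002–10 µM), in triplicate. After 7 days, 0.02% resazurin added for 24 h, then fluorescence read (ex 530/em 590 nm). MIC taken from four-parameter variable-slope nonlinear regression.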

[12] = system: Mycobacterium tuberculosis; assay: Anti-mycobacterial activity against Mycobacterium tuberculosis H37Ra infected in mouse RAW264.7 cells at 0.5 times MIC measured after 24 hrs by time-kill kinetic assay; assay type: functional, organism-based; how it was run: as §1
[13] = system: Mycobacterium tuberculosis; assay: Anti-mycobacterial activity against Mycobacterium tuberculosis H37Ra.mScarlet+ infected in mouse RAW264.7 cells assessed as reduction in bacterial load at 4 uM incubated for 72 hrs by 488-I Phalloidin/DAPI staining based microscopic analysis relative to control; assay type: functional; design: scale not given: the % may be the effect or the level left
How it was run: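 RAW 264.7 cells infected with H37Ra.mScarlet⁺, seeded on coverslips at 5x10⁵ cells/ml, and treated with compound at 0.5% final DMSO; infected cells with 0.5% DMSO as control. At 72 h cells were PBS-washed and fixed in 4% paraformaldehyde. Actin stained with phalloidin 488 (1:1000, 15 min) and nuclei with 1 µg/ml DAPI (5 min). Imaged by fluorescence microscopy at 63x.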

[14] = Mycobacterium tuberculosis, H37Ra, 168 h, read-out: MIC
[15] = Mycobacterium tuberculosis, H37Ra, read-out: MBC

Structure (SMILES) | logP [1] | CC50 at 72 h [2] [µM] | MIC [3, 14] [µM] | other results
O=c1c(NCc2ccccc2)c(NCc2ccccn2)c1=O | 1.67 | > 64 | > 64 | –
O=c1c(NCCCBr)c(NCc2ccccn2)c1=O | 0.85 | > 64 | > 64 | –
O=c1c(NCc2ccccn2)c(N2CCOCC2)c1=O | 0.11 | > 64 | > 64 | –
COc1ccc(-c2c(NCc3ccccn3)c(=O)c2=O)cc1 | 2.18 | > 64 | 6.59 (≈ 1.94 µg/mL) | MBC [4, 15]: 8 µM (≈ 2.35 µg/mL); fractional inhibitory concentration index (FICI) [5]: 0.63; Activity [6]: inactive; Activity [7]: inactive
COc1ccc(/C=C2/S/C(=N/N=C/c3ccccc3O)NC2=O)cc1 | – | – | – | MIC90 ([8]; Mycobacterium tuberculosis, H37Rv): 0.5 µg/mL (≈ 1.41 µM)
O=c1c(NCc2ccccn2)c(NC2CCCCC2)c1=O | 1.74 | > 64 | > 64 | –
O=c1c(NCc2ccccn2)c(-c2ccc(F)cc2)c1=O | 2.48 | > 64 | 14.9 (≈ 4.21 µg/mL) | MBC [4, 15]: > 100 µM
O=c1c(NCc2ccccn2)c(Nc2nc3ccc(Cl)cc3o2)c1=O | 2.22 | > 64 | > 64 | –
O=c1c(NCc2ccccn2)c(-c2ccc(C3CCNCC3)cc2)c1=O | 2.44 | > 64 | > 64 | –
O=c1c(NCc2ccccn2)c(Nc2cc(C3CC3)n[nH]2)c1=O | 0.89 | > 64 | > 64 | –
O=c1c(NCc2ccccn2)c(Nc2ccccc2)c1=O | 1.58 | > 64 | 15.1 (≈ 4.23 µg/mL) | –
CCCNc1c(NCc2ccccn2)c(=O)c1=O | 0.82 | > 64 | > 64 | –
Cc1ccc2oc(Nc3c(NCc4ccccn4)c(=O)c3=O)nc2c1 | 2.13 | > 64 | > 64 | –
O=c1c(NCc2ccccn2)c(-c2ccc(N3CCOCC3)cc2)c1=O | – | > 64 | – | Selectivity Index [9]: > 1000; MBC [4]: 0.4 µM (≈ 0.14 µg/mL); MIC [8]: 0.5 µM (≈ 0.175 µg/mL); IC50 (ATP synthase): 0.03 µM; fractional inhibitory concentration index (FICI) [5]: 0.37; MIC [3]: 0.77 µM (≈ 0.269 µg/mL); Activity [7]: inactive
CC/C(=C(\c1ccccc1)c1ccc(OCCN(C)C)cc1)c1ccccc1 [TAMOXIFEN] | – | 5.03 | – | –
O=c1c(NCc2ccccn2)c(-c2ccc(C3CCCCC3)cc2)c1=O | 4.45 | > 64 | > 64 | –

Structure (SMILES) | logP [1] | CC50 at 72 h [2] [µM] | MIC [3, 14] [µM] | other results
O=c1c(NCc2ccccn2)c(N2CCC(c3ccccc3)CC2)c1=O | 2.6 | 7.47 | > 64 | –
O=c1c(NCc2ccccn2)c(-c2ccc(N3CCSCC3)cc2)c1=O | 2.8 | > 64 | 0.9 (≈ 0.329 µg/mL) | MBC [4, 15]: 1.2 µM (≈ 0.439 µg/mL); fractional inhibitory concentration index (FICI) [5]: 0.48; Stability [10]: Unstable; Activity [7]: inactive
O=c1c(NCc2ccccn2)c(Nc2nc3cc(Cl)ccc3o2)c1=O | 2.22 | > 64 | > 64 | –
O=c1c(NCc2ccccn2)c(-c2ccc(N3CCNCC3)cc2)c1=O | 1.91 | > 64 | 19.9 (≈ 6.93 µg/mL) | MBC [4, 15]: 64 µM (≈ 22.3 µg/mL)
COc1nc2ccc(Br)cc2cc1[C@@H](c1ccccc1)[C@@](O)(CCN(C)C)c1cccc2ccccc12 [BEDAQUILINE] | – | – | 0.05 (≈ 0.0278 µg/mL) | MBC [4, 15]: 0.03 µM (≈ 0.0167 µg/mL); MIC [11]: 0.1 µM (≈ 0.0556 µg/mL)
O=c1c(NCc2ccccn2)c(N2CCCCC2)c1=O | 1.18 | > 64 | > 64 | –
O=c1c(NCc2ccccn2)c(Nc2nc3cc([N+](=O)[O-])ccc3o2)c1=O | 1.55 | > 64 | > 64 | –
O=c1c(NCc2ccccn2)c(Nc2nc3ccccc3o2)c1=O | 1.61 | > 64 | > 64 | –
CCCCCCNc1c(NCc2ccccn2)c(=O)c1=O | 2.16 | > 64 | > 64 | –
O=c1c(NCc2ccccn2)c(Nc2nc3ccc([N+](=O)[O-])cc3o2)c1=O | 1.55 | > 64 | > 64 | –
O=c1c(NCc2ccccn2)c(NC2CCCCCCC2)c1=O | 2.63 | > 64 | > 64 | –
Cc1ccc2nc(Nc3c(NCc4ccccn4)c(=O)c3=O)oc2c1 | 2.13 | > 64 | > 64 | –
O=c1c(NCc2ccccn2)c(N2CCNCC2)c1=O | -0.21 | > 64 | > 64 | –
C#CCNc1c(NCc2ccccn2)c(=O)c1=O | 0.17 | > 64 | > 64 | –
O=c1c(NCc2ccccn2)c(-c2ccc(N3CCCCC3)cc2)c1=O | 3.29 | > 64 | 2.56 (≈ 0.889 µg/mL) | MBC [4, 15]: 1.2 µM (≈ 0.417 µg/mL); fractional inhibitory concentration index (FICI) [5]: 0.29; Activity [12]: Active; Activity [13]: 80%; Activity [7]: inactive
O=c1c(NCc2ccccn2)c(N2CCN(c3ccccc3)CC2)c1=O | 2.06 | 26.2 | > 64 | –
